Assay [1] is described as follows: reducers of endogenous Her2 protein level, primary screen, SKBR3 breast tumor cells, AlphaScreen, ATP viability (AID 461).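 For Her2 level: lower value means less Her2 protein in the cells.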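 For viability: percent of carrier control wells set as 100% viability.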 The conditions noted are these: 18-24 h, measured here: SKBR3 viability, ATP luminescence, at 10 µM.
Assay [2] deals with Receptor tyrosine-protein kinase erbB-2 (Homo sapiens) (UniProt P04626). The assay is described as above. The conditions noted are these: 18-24 h, at 10 µM, stronger effect = lower value.
Assay [3] can be described thus: SK-BR-3 cell growth inhibitors, pilot screen, 24 h, human (AID 572;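 active = viability at or below 10% of carrier control in both of two separate runs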;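 note: compound exposure lasted between 18 and 24 h rather than exactly 24 h; 100% = carrier-treated control wells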). Particulars: SK-BR-3 viability, CellTiter-Glo luminescence, at 10 µM, stronger effect = lower value.
A short description of assay [4]: HUVEC growth inhibition – cell-based, human, primary screen (AID 575;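 active = viability at or below 30% in both replicate assays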;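 note: 100% = median of untreated cell wells with 0.1% DMSO on each plate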). The conditions noted are these: HUVEC proliferation, CellTiter-Glo luminescence, 72 h; at 10 µM; stronger effect = lower value. In outline: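 material = primary HUVEC, no more than 12 passages | input = 1250 cells per well | controls = vehicle and MePR control wells | measured by = CTG luminescence | times = 72 h compound incubation | format = collagen-coated 384-well format | read-out = % viability vs DMSO wells | doses = single 10 µM dose, 0.1% DMSO, from 5x medium stock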

Assay [5] can be described thus: growth inhibitors of H69AR lung tumor, primary screen, human, duplicate replicates (AID 580;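 active = viability at or under a set limit in both replicates, limit being median viability minus 3 SD, cut at about 48% in these data, passing the limit was not always enough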;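 note: 100% = mean luminescence of untreated wells and 0% = no signal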). The conditions noted are these: H69AR lung tumor cells viability, ATP luminescence, 72 h; at 10 µM; stronger effect = lower value.
The nature of assay [6]: reversal of MRP1-mediated doxorubicin resistance, pilot screen, H69AR cells, doxorubicin co-treatment (AID 601;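 active = viability loss from added drug above about 55%, and viability with drug at most 40%, in both replicates, limit read from the data, passing the limit was not always enough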). The conditions noted are these: CellTiter-Glo, 72 h, at 10 µM; for differential viability (reversal): stronger effect = higher value. On the technique in general: ATP-based viability assays read luminescence as a measure of living cells.
Assay [7] is described as follows: 384-well plate pilot, post-Golgi transport modulator project, inhibition of yeast transport mutant growth (AID 636; in the data active = inhibition above about 31%). Particulars: absorbance 615 nm, about 18 h, stronger effect = higher value.
Assay [8] can be described thus: growth suppression of yeast trafficking mutant, preliminary HTS, modulators of trafficking downstream of Golgi apparatus project, 1536-format plate, OD 615 nm (AID 637; in the data active = inhibition above about 30%). Particulars: yeast transport mutant growth, absorbance 615 nm, 18 h; stronger effect = higher value.
[9] abbreviates: H69AR cells + 2 uM doxorubicin, measured here: viability with 2 uM doxorubicin, stronger effect = lower value.
[10] abbreviates: H69AR cells, compound alone cytotoxicity.

The values below come from PubChem BioAssay.

Broadly, the viability is a read-out of living cells in per cent, often relative to untreated cells. As a reminder, the inhibition is the change of the read-out against control, counted positive when it falls.

Activity calls are given as the source filed them.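 Rule for the calls, unless noted: active = Her2 level under about 52% in both replicate screens, with viability over 70% of control (limit read from the data); inconclusive = Her2 under the limit in one screen only, or viability under 70%; inactive = Her2 level above the set limit.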

Sequence of Receptor tyrosine-protein kinase erbB-2 (Homo sapiens) (P04626 whole entry, looked up): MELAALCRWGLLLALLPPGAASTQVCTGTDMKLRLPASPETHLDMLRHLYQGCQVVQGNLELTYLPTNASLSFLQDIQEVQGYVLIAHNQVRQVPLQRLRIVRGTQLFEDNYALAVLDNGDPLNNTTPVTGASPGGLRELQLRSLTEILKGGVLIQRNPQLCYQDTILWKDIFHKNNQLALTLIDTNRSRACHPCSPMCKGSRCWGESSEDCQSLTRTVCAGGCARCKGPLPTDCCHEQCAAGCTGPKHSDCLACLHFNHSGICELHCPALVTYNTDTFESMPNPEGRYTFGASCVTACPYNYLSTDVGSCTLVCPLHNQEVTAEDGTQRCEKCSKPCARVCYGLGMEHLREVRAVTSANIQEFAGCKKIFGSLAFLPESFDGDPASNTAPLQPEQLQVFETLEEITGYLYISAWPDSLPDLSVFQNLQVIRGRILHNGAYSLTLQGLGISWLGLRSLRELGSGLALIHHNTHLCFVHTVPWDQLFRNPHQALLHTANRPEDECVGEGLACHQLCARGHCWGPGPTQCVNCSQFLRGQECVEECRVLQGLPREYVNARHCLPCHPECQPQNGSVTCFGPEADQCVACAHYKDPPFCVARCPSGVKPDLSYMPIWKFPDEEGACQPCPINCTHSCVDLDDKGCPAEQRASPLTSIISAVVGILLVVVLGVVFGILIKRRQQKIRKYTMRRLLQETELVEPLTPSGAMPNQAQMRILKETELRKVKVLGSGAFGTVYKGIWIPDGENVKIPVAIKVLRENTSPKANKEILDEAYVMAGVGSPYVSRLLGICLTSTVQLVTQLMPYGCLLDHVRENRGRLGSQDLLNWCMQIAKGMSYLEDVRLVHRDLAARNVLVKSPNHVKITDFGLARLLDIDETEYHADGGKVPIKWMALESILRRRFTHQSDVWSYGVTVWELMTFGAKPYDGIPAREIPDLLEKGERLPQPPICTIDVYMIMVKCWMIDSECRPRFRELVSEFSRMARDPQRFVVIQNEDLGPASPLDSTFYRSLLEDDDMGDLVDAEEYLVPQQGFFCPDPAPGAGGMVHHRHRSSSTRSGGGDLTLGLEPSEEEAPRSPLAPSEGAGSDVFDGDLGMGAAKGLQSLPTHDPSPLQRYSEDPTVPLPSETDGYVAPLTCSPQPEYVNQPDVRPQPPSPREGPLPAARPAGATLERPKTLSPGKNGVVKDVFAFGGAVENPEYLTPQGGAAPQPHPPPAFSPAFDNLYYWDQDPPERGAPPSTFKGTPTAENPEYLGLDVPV

With `C[C@H](NC(=O)Nc1cccc(C(F)(F)F)c1)C(=O)O`, the viability is 108% in assay [1]; 108% (inactive) in assay [3]; 94.3% (inactive) in assay [4]; 93.2% (inactive) in assay [5]; 87.9% in assay [6] (setting [9]); 93.2% in assay [6] (setting [10]). In assay [2], the Her2 level is 108% (inactive). Moreover, the differential viability (reversal) in assay [6] (H69AR cells + 2 uM doxorubicin) was 5.33% (inactive). Moreover, the inhibition was -3.07% (inactive) in assay [7] and 1.61% (inactive) in assay [8].
`COC(=O)CCC(=O)Nc1cccc(Br)c1`: the viability in assay [1] is 128%; in assay [3], 128% (inactive); in assay [4] it was 110% (inactive); in assay [5], 101% (inactive); in assay [6] (setting [9]), 100%; in assay [6] (setting [10]), 101%. Moreover, the Her2 level in assay [2] was 85% (inactive). In assay [6] (H69AR cells + 2 uM doxorubicin), the differential viability (reversal) is 0.985% (inactive). Moreover, the inhibition in assay [7] was -9.32% (inactive); in assay [8], -3.65% (inactive).
Regarding `CCOC(=O)c1ccc(-n2c(=O)[nH]c3ccccc3c2=O)cc1`, the viability is 102% in assay [1]; 102% (inactive) in assay [3]; 105% (inactive) in assay [4]; 93.1% (inactive) in assay [5]; 90.4% in assay [6] (setting [9]); 93.1% in assay [6] (setting [10]). Moreover, in assay [2], the Her2 level is 120% (inactive). In addition, the differential viability (reversal) in assay [6] (H69AR cells + 2 uM doxorubicin) is 2.73% (inactive). For the same molecule, the inhibition was 3.07% (inactive) in assay [7] and -2.74% (inactive) in assay [8].
Regarding `COc1cccc(S(=O)(=O)Nc2cccnc2)c1`, the viability in assay [1] is 98%; in assay [3] it was 98% (inactive); in assay [4] it was 88.2% (inactive); in assay [5] it was 103% (inactive); in assay [6] (setting [9]), 90.3%; in assay [6] (setting [10]), 103%. For the same molecule, the Her2 level in assay [2] is 107% (inactive). Besides, in assay [6] (H69AR cells + 2 uM doxorubicin), the differential viability (reversal) was 12.3% (inactive). For the same molecule, the inhibition in assay [7] was -0.4% (inactive); in assay [8], -3.71% (inactive).
For the molecule `COc1ccc(CN2CC(C(=O)NCCCOC(C)C)CC2=O)cc1` (stereo not given), the viability was 101% in assay [1]; 101% (inactive) in assay [3]; 107% (inactive) in assay [4]; 99.1% (inactive) in assay [5]; 95.2% in assay [6] (setting [9]); 99.1% in assay [6] (setting [10]). Also, the Her2 level in assay [2] is 90.5% (inactive). Also, in assay [6] (H69AR cells + 2 uM doxorubicin), the differential viability (reversal) is 3.83% (inactive). For the same molecule, the inhibition is -2.11% (inactive) in assay [7] and 0.81% (inactive) in assay [8].
On to `COC(=O)c1ccc(CSc2nc3c(cnn3-c3ccc(C)c(C)c3)c(=O)[nH]2)o1`, for which the viability is 90% in assay [1]; 90% (inactive) in assay [3]; 18.9% (active) in assay [4]; 88.4% (inactive) in assay [5]; 77.8% in assay [6] (setting [9]); 88.4% in assay [6] (setting [10]). In addition, the Her2 level in assay [2] was 91.5% (inactive). In addition, the differential viability (reversal) in assay [6] (H69AR cells + 2 uM doxorubicin) was 10.6% (inactive). The inhibition was -3.6% (inactive) in assay [7] and -1.64% (inactive) in assay [8].
For the molecule `Cc1oc(-c2ccccc2F)nc1CS(=O)(=O)CC(=O)NCc1ccco1`, the viability in assay [1] is 116%; in assay [3] it was 116% (inactive); in assay [4], 85.9% (inactive); in assay [5], 93.8% (inactive); in assay [6] (setting [9]), 86.8%; in assay [6] (setting [10]), 93.8%. For the same molecule, the Her2 level in assay [2] is 124% (inactive). Besides, the differential viability (reversal) in assay [6] (H69AR cells + 2 uM doxorubicin) was 7.03% (inactive). Also, the inhibition in assay [7] was -3.2% (inactive); in assay [8] it was -2.62% (inactive).
In the case of `Nc1cc(CN2C(=O)c3ccccc3C2=O)cc(Cl)c1O`, the viability in assay [1] is 102%; in assay [3], 102% (inactive); in assay [4], 75.1% (inactive); in assay [5], 108% (inactive); in assay [6] (setting [9]), 79.2%; in assay [6] (setting [10]) it was 108%. In addition, in assay [2], the Her2 level is 91.5% (inactive). For the same molecule, the differential viability (reversal) in assay [6] (H69AR cells + 2 uM doxorubicin) was 29% (inactive). Besides, the inhibition in assay [7] was -5.41% (inactive); in assay [8] it was -1.64% (inactive).
In the case of `Cn1c(SCc2ccc3c(c2)OCO3)nnc1-c1ccccc1`, the viability in assay [1] is 99.5%; in assay [3], 99.5% (inactive); in assay [4], 99.1% (inactive); in assay [5] it was 96.2% (inactive); in assay [6] (setting [9]), 84.4%; in assay [6] (setting [10]), 96.2%. Also, in assay [2], the Her2 level is 108% (inactive). The differential viability (reversal) in assay [6] (H69AR cells + 2 uM doxorubicin) was 11.7% (inactive). In addition, the inhibition in assay [7] is 1.45% (inactive); in assay [8], -1.11% (inactive).
As for `COc1cc(S(=O)(=O)NC2CCCCC2)ccc1Cl`, the viability was 94.5% in assay [1]; 94.5% (inactive) in assay [3]; 82.3% (inactive) in assay [4]; 92.7% (inactive) in assay [5]; 85.3% in assay [6] (setting [9]); 92.7% in assay [6] (setting [10]). Moreover, the Her2 level in assay [2] was 84.5% (inactive). Moreover, the differential viability (reversal) in assay [6] (H69AR cells + 2 uM doxorubicin) was 7.43% (inactive). Further, the inhibition was -3.95% (inactive) in assay [7] and -2.7% (inactive) in assay [8].
In the case of `CCCCSCCCNC(=O)CS(=O)Cc1nc(-c2cccc(C)c2)oc1C` (stereo not given), the viability in assay [1] is 98.5%; in assay [3] it was 98.5% (inactive); in assay [4], 91.9% (inactive); in assay [5], 87.5% (inactive); in assay [6] (setting [9]) it was 91.2%; in assay [6] (setting [10]), 87.5%. In addition, the Her2 level in assay [2] is 76% (inactive). Besides, the differential viability (reversal) in assay [6] (H69AR cells + 2 uM doxorubicin) was -3.76% (inactive). Moreover, the values for the inhibition in assay [7] and in assay [8] were -1.58% (inactive) and -1% (inactive), respectively.
`CN(C)S(=O)(=O)c1ccc(/C(O)=C2/C(=O)C(=O)N(CCN3CCCCC3)C2c2cccnc2)cc1` (stereo not given): the viability in assay [1] is 87%; in assay [3], 87% (inactive); in assay [4] it was 92.1% (inactive); in assay [5], 87.3% (inactive); in assay [6] (setting [9]) it was 90.7%; in assay [6] (setting [10]), 87.3%. The Her2 level in assay [2] was 166% (inactive). For the same molecule, in assay [6] (H69AR cells + 2 uM doxorubicin), the differential viability (reversal) was -3.39% (inactive). In addition, the inhibition in assay [7] is 6.54% (inactive); in assay [8], 11.3% (inactive).
Consider `CCOC(=O)C1CCN(c2c(Nc3ccc4c(c3)OCCO4)c(=O)c2=O)CC1`, for which the viability is 82.5% in assay [1]; 82.5% (inactive) in assay [3]; 88% (inactive) in assay [4]; 88.4% (inactive) in assay [5]; 89.2% in assay [6] (setting [9]); 88.4% in assay [6] (setting [10]). The Her2 level in assay [2] is 100% (inactive). In assay [6] (H69AR cells + 2 uM doxorubicin), the differential viability (reversal) is -0.805% (inactive). For the same molecule, the inhibition is 1.03% (inactive) in assay [7] and 3.17% (inactive) in assay [8].
As for `Cc1cc(NC(=O)CSc2nccn2-c2ccc(F)cc2)no1`, the viability in assay [1] is 85.5%; in assay [3] it was 85.5% (inactive); in assay [4], 83.4% (inactive); in assay [5], 104% (inactive); in assay [6] (setting [9]), 88.4%; in assay [6] (setting [10]), 104%. Also, the Her2 level in assay [2] is 81.5% (inactive). In assay [6] (H69AR cells + 2 uM doxorubicin), the differential viability (reversal) is 15.8% (inactive). The inhibition in assay [7] is -2.99% (inactive); in assay [8] it was -3.17% (inactive).
